# Experimental data reported in ChEMBL document CHEMBL4842330, “New nimesulide derivatives with amide/sulfonamide moieties: Selective COX-2 inhibition and antitumor effects” (Eur J Med Chem, 2021).
# Calls of active or inactive are those of the source. The calls are words filed in the database; no cut-off is given here.
# Key:
# MCF7 [1] = test: Cytotoxicity against human MCF7 cells assessed as cell viability at 100 uM after 48 hrs by MTT assay relative to control; type: functional; conditions: read-out: Activity
# In short: (§1)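 Cells in exponential growth were seeded at 5 × 10⁴ cells/mL, held 24 h at 37 °C, then exposed to compound for 48 h. MTT was added to 1 mg/mL final for 2 h. Formazan was dissolved in DMSO and read at 570 nm, with 620 nm background subtraction. Final DMSO ≤1.0%; viability reported as percentage of control.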
# PC-3 [2] = test: Cytotoxicity against human PC-3 cells assessed as cell viability at 100 uM after 48 hrs by MTT assay relative to control; type: functional; conditions: read-out: Activity; in short: as §1
# HT-29 [3] = test: Cytotoxicity against human HT-29 cells assessed as cell viability at 100 uM after 48 hrs by MTT assay relative to control; type: functional; conditions: read-out: Activity; in short: as §1
# [4] = Inhibition of LPS-induced TNF alpha mRNA expression in mouse RAW264.7 cells at 20 uM by RT-qPCR analysis relative to control; type: functional
# In short: (§2)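 RAW264.7 cells were kept in high-glucose DMEM with 10% FBS. They were treated with compound alongside LPS stimulation. iNOS, TNF-α and IL-1β mRNA were quantified by qPCR using TaqMan probes, with β-actin as housekeeping gene, and expressed relative to LPS control. Final DMSO ≤1.0%.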
# [5] = target: T1, Prostaglandin G/H synthase 2 (Homo sapiens) (UniProt P35354); test: Inhibition of human recombinant COX-2 at 1 uM using arachidonic acid as substrate preincubated for 10 mins followed by substrate addition relative to control
# T1 sequence (whole entry): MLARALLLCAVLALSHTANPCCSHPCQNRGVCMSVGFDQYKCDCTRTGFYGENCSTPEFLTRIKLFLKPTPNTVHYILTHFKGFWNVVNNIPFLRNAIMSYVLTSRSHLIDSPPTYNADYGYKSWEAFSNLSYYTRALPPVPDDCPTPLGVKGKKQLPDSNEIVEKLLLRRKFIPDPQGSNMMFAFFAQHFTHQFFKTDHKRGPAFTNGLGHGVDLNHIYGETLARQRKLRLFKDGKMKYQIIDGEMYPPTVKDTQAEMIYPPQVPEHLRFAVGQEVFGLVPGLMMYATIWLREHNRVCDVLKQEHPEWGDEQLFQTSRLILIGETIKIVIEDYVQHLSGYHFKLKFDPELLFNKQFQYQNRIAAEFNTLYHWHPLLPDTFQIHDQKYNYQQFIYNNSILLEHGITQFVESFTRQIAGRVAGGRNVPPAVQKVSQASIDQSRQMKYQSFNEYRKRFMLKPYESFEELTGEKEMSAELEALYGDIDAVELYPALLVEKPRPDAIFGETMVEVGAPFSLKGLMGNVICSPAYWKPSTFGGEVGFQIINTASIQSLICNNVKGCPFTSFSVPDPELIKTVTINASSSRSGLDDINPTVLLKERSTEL
# THP-1 [6] = test: Antiinflammatory activity in LPS-stimulated human THP-1 cells assessed as suppression of COX-2 mRNA expression at 50 uM incubated for 24 hrs by ELISA relative to control; type: functional; conditions: in the assay text read “by qPCR” for “by ELISA”
# In short: (§3)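 THP-1 monocytes plated at 1 × 10⁶ cells/mL, differentiated with 10 ng/mL PMA for 24 h, then rested 24 h in PMA-free medium. Cells were treated with compound and LPS stimulation. COX mRNA was quantified by qPCR with TaqMan probes against β-actin as housekeeping gene. Compound stocks in DMSO, final DMSO ≤1.0%.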
# THP-1 [7] = test: Antiinflammatory activity in LPS-stimulated human THP-1 cells assessed as suppression of PGE2 release at 50 uM incubated for 24 hrs by ELISA relative to control; type: functional
# In short: (§4)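 THP-1 monocytes were differentiated with PMA (10 ng/mL, 24 h) and rested 24 h PMA-free. They were then given compound alongside 1 µg/mL LPS for 24 h. PGE₂ in supernatants was measured by ELISA and normalised to the BCA total protein of viable cells. Final DMSO ≤1.0%; at least three independent biological replicates.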
# THP-1 [8] = test: Antiinflammatory activity in LPS-stimulated human THP-1 cells assessed as suppression of PGE2 release at 100 uM incubated for 24 hrs by ELISA relative to control; type: functional; in short: as §4
# [9] = target: COX-1 (Prostaglandin G/H synthase 1) (Homo sapiens, UniProt P23219); test: Inhibition of human recombinant COX-1 at 10 uM using arachidonic acid as substrate preincubated for 10 mins followed by substrate addition relative to control; conditions: recombinant COX-1, probe arachidonic acid
# [10] = Inhibition of LPS-induced IL-1 beta mRNA expression in mouse RAW264.7 cells at 20 uM by RT-qPCR analysis relative to control; type: functional; in short: as §2
# [11] = Inhibition of LPS-induced IL-1 beta mRNA expression in mouse RAW264.7 cells at 50 uM by RT-qPCR analysis relative to control; type: functional; in short: as §2
# RAW264.7 [12] = test: Inhibition of LPS-induced NO release in mouse RAW264.7 cells at 50 uM when treated with compound and LPS simultaneously measured after 24 hrs by Griess reagent based assay relative to control; type: functional
# In short: (§5)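 RAW264.7 cells were plated at 4 × 10⁵ cells/mL in phenol-free medium and left 24 h. They then received compound together with LPS (1 µg/mL) for 24 h. Nitrite in supernatants was measured by the Griess reaction and normalised to BCA total protein of viable cells. 1400W at 20 µM served as positive control.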
# RAW264.7 [13] = test: Inhibition of LPS-induced NO release in mouse RAW264.7 cells at 20 uM when treated with compound and LPS simultaneously measured after 24 hrs by Griess reagent based assay relative to control; type: functional; in short: as §5
# [14] = Inhibition of LPS-induced TNF alpha mRNA expression in mouse RAW264.7 cells at 50 uM by RT-qPCR analysis relative to control; type: functional; in short: as §2
# THP-1 [15] = test: Antiinflammatory activity in LPS-stimulated human THP-1 cells assessed as suppression of COX-2 mRNA expression at 100 uM incubated for 24 hrs by ELISA relative to control; type: functional; conditions: in the assay text read “by qPCR” for “by ELISA”; in short: as §3
# [16] = Inhibition of LPS-induced iNOS mRNA expression in mouse RAW264.7 cells assessed as downregulation of iNOS mRNA expression at 20 uM by RT-qPCR analysis relative to control; type: functional; in short: as §2
# RAW264.7 [17] = test: Inhibition of LPS-induced iNOS mRNA expression in mouse RAW264.7 cells assessed as downregulation of iNOS mRNA expression at 50 uM by RT-qPCR analysis relative to control; type: functional, cell-based; in short: as §2
# HUVEC = test: Cytotoxicity against human HUVEC cells assessed as inhibition of cell growth after 48 hrs by SRB assay; type: cell-based
# In short: (§6)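 Cells seeded at 5 × 10⁴ cells/mL were held 24 h, then treated 48 h across final concentrations of 0–200 µM. They were fixed with 10% TCA for 1 h at 4 °C and stained with 0.04% SRB for 30 min. Bound dye was washed with 1% acetic acid, solubilised in 10 mM Tris base (pH 10.5) and read at 565 nm. IC50 derived from concentration–response curves.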
# MCF7 [18] = test: Cytotoxicity against human MCF7 cells assessed as inhibition of cell growth after 48 hrs by SRB assay; type: functional, cell-based; conditions: MCF7, 48 h; in short: as §6
# PC-3 [19] = test: Cytotoxicity against human PC-3 cells assessed as inhibition of cell growth after 48 hrs by SRB assay; type: functional, cell-based; conditions: PC-3, 48 h; in short: as §6
# HT-29 [20] = test: Cytotoxicity against human HT-29 cells assessed as inhibition of cell growth after 48 hrs by SRB assay; type: functional, cell-based; conditions: HT-29, 48 h; in short: as §6
# MCF7 [21] = test: Induction of apoptosis in human MCF7 cells assessed as downregulation of Bcl-2 protein expression at 10 to 25 uM measured after 24 hrs by Western blot analysis; conditions: dose 10-25 µM
# MCF7 [22] = test: Inhibition of colony formation in human MCF7 cells assessed as decrease in colonies incubated for 14 days by crystal violet staining based clonogenic assay; type: functional, cell-based; conditions: time 14.0 day
# In short: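 MCF-7 cells seeded at 5 × 10² per well were allowed to attach for 24 h. Compound was then applied at increasing concentrations, with medium and compound renewed every 2 days for 14 days. Colonies were fixed in 75% methanol/25% acetic acid for 30 min, stained with 0.5% crystal violet for 30 min, and counted.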
# MCF7 [23] = test: Induction of apoptosis in human MCF7 cells assessed as increase in BAX/Bcl-2 ratio at 10 to 25 uM measured after 24 hrs by Western blot analysis; conditions: dose 10-25 µM
# MCF7 [24] = test: Induction of apoptosis in human MCF7 cells assessed as upregulation of BAX protein expression measured after 24 hrs by Western blot analysis; type: functional, cell-based
# In short: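 MCF-7 cells seeded at 1 × 10⁶ cells/mL were exposed to compound for 24 h and lysed in RIPA buffer. Lysates were quantified by BCA, equally loaded, and run on a 12% SDS gel with 4% stacking gel. Blots were probed at 4 °C for BAX, BCL-2 and β-actin, then with HRP secondary, and detected by chemiluminescence. Band densitometry reported as relative change versus control.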
# COX-1 (Prostaglandin G/H synthase 1), sequence (P23219 whole entry): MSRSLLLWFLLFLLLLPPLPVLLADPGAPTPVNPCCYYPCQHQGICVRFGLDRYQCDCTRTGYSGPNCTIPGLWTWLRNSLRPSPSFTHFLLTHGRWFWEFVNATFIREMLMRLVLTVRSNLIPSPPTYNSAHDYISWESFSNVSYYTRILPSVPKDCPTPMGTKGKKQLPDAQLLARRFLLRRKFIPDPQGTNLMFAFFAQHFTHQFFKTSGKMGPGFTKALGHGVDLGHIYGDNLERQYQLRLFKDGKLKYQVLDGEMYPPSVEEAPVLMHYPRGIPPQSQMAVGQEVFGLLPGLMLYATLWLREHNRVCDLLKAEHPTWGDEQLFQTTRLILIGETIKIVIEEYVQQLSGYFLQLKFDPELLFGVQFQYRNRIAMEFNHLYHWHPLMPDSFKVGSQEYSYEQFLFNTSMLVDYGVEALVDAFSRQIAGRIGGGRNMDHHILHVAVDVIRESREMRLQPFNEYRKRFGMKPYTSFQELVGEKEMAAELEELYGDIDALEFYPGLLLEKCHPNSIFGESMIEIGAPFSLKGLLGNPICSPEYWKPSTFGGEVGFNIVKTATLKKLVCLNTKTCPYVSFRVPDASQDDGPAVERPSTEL
SMILES,viability at 100 µM (MCF7 [1]),viability at 100 µM (PC-3 [2]),viability at 100 µM (HT-29 [3]),further results
CCOc1cc(NS(=O)(=O)c2cccc([N+](=O)[O-])c2)ccc1NS(C)(=O)=O,127%,75.5%,116%,–
CC(C)Oc1cc(NC(=O)c2ccc(C(N)=O)cc2)ccc1NS(C)(=O)=O,61.9%,49.8%,79.4%,–
CC(C)Oc1cc(NC(=O)c2ccc([N+](=O)[O-])cc2)ccc1NS(C)(=O)=O,101%,81%,124%,–
CCOc1cc(NS(=O)(=O)c2ccc([N+](=O)[O-])cc2)ccc1NS(C)(=O)=O,119%,65.7%,118%,inhibition at 20 µM [4]: 46%; inhibition [5]: 88%; Activity (THP-1 [6]): 47%; Activity (THP-1 [7]): 77%; Activity (THP-1 [8]): 44%; inhibition at 10 µM [9]: 21%; inhibition at 20 µM [10]: 39%; inhibition at 50 µM [11]: 22%; inhibition at 50 µM (RAW264.7 [12]): 68%; inhibition at 20 µM (RAW264.7 [13]): 40.7%; inhibition at 50 µM [14]: 22%; Activity (THP-1 [15]): 60%
CCOc1cc(NC(=O)c2cccc([N+](=O)[O-])c2)ccc1NS(C)(=O)=O,90.8%,90.2%,70.4%,–
CS(=O)(=O)Nc1ccc(NC(=O)c2ccc(C(N)=O)cc2)cc1Oc1ccccc1,53.1%,88.7%,64.4%,–
COc1ccc(C(=O)Nc2ccc(NS(C)(=O)=O)c(OC(C)C)c2)c([N+](=O)[O-])c1,63.5%,94.2%,111%,–
CC(C)Oc1cc(NC(=O)c2ccc(F)cc2)ccc1NS(C)(=O)=O,110%,79.4%,49.6%,inhibition at 20 µM [4]: 44%; inhibition at 20 µM [16]: 40%; inhibition [5]: 72.8%; Activity (THP-1 [6]): 53%; inhibition (RAW264.7 [17]): Active; Activity (THP-1 [7]): 67%; Activity (THP-1 [8]): 68%; inhibition at 10 µM [9]: 27.2%; inhibition at 20 µM [10]: 45%; inhibition at 50 µM [11]: 51%; inhibition at 50 µM (RAW264.7 [12]): 46.4%; inhibition at 20 µM (RAW264.7 [13]): 43%; inhibition at 50 µM [14]: 57%; Activity (THP-1 [15]): 61%
CC(C)Oc1cc(NS(=O)(=O)c2ccc([N+](=O)[O-])cc2)ccc1NS(C)(=O)=O,57.9%,91.4%,75.4%,–
COc1ccc(C(=O)Nc2ccc(NS(C)(=O)=O)c(OC(C)C)c2)cc1,153%,65.8%,67.9%,–
CC(C)Oc1cc(NS(=O)(=O)c2ccc(F)cc2)ccc1NS(C)(=O)=O,130%,75.5%,92.9%,–
COc1cccc2c1C(=O)c1c(O)c3c(c(O)c1C2=O)C[C@@](O)(C(=O)CO)C[C@@H]3O[C@H]1C[C@H](N)[C@H](O)[C@H](C)O1 [DOXORUBICIN],14.1%,11.8%,21%,IC50 (HUVEC): 0.1 µM; IC50 (MCF7 [18]): 0.16 µM; IC50 (PC-3 [19]): 16.9 µM; IC50 (HT-29 [20]): 0.15 µM
CCOc1cc(NC(=O)c2ccc([N+](=O)[O-])cc2)ccc1NS(C)(=O)=O,116%,84.8%,114%,–
COc1ccc(S(=O)(=O)Nc2ccc(NS(C)(=O)=O)c(OC(C)C)c2)cc1,130%,68.6%,102%,–
CCOc1cc(NS(=O)(=O)c2ccccc2[N+](=O)[O-])ccc1NS(C)(=O)=O,139%,77.9%,133%,–
CCOc1cc(NC(=O)c2ccc(F)cc2)ccc1NS(C)(=O)=O,64.4%,90%,80.1%,–
CCOc1cc(NC(=O)c2ccccc2[N+](=O)[O-])ccc1NS(C)(=O)=O,122%,100%,112%,–
CS(=O)(=O)Nc1ccc(NC(=O)c2ccc(F)cc2)cc1Oc1ccccc1,22.2%,24.8%,33.1%,Activity (MCF7 [21]): Active; IC50 (HUVEC): > 200 µM; inhibition (MCF7 [22]): Dose-Dependent Effect; Activity (MCF7 [23]): Active; IC50 (MCF7 [18]): 11.3 µM; IC50 (PC-3 [19]): > 100 µM; Activity (MCF7 [24]): Dose-Dependent Effect; IC50 (HT-29 [20]): 9.24 µM
